Data: ChEMBL document CHEMBL1255404, “Spread of OXA-48-encoding plasmid in Turkey and beyond” (2010)

Assays:
Format in all cases: functional
Escherichia coli [1] = assay: Antimicrobial activity against Escherichia coli isolate J53 harboring pI-2 containing beta-lactamase OXA-48 located within transposon Tn1999.2 by Etest method
In short: (§1)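 β-Lactam MICs read with Etest strips. Strains are E. coli J53 recipient and J53 transconjugants carrying OXA-48-positive plasmids recovered from clinical enterobacterial isolates.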

Providencia rettgeri = assay: Antimicrobial activity against Providencia rettgeri isolate expressing beta-lactamase OXA-48 and TEM-101 by Etest method
Enterobacter cloacae [2] = assay: Antimicrobial activity against Enterobacter cloacae isolate 1 expressing beta-lactamase OXA-48 and SHV-5 by Etest method
Escherichia coli [3] = assay: Antimicrobial activity against Escherichia coli isolate J53 harboring pEnc2 containing beta-lactamase OXA-48 located within transposon Tn1999 by Etest method; in short: as §1
Escherichia coli [4] = assay: Antimicrobial activity against Escherichia coli isolate J53 harboring pEcA containing beta-lactamase OXA-48 located within transposon Tn1999.2 by Etest method; in short: as §1
Klebsiella pneumoniae [5] = assay: Antimicrobial activity against Klebsiella pneumoniae isolate KpI-1 expressing beta-lactamase OXA-48 and CTX-M-15 by Etest method
Klebsiella pneumoniae [6] = assay: Antimicrobial activity against Klebsiella pneumoniae isolate KpBEL expressing beta-lactamase OXA-48 by Etest method
In short: (§2)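 MICs of β-lactams read from Etest strips. The test organisms are carbapenem-resistant, OXA-48-positive clinical Enterobacteriaceae isolates recovered from Turkey, Lebanon, Egypt, France and Belgium.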

Klebsiella pneumoniae [7] = assay: Antimicrobial activity against Klebsiella pneumoniae isolate Kp3A expressing beta-lactamase OXA-48 by Etest method; in short: as §2
Escherichia coli [8] = assay: Antimicrobial activity against Escherichia coli isolate J53 harboring p3A containing beta-lactamase OXA-48 located within transposon Tn1999 by Etest method; in short: as §1
Klebsiella pneumoniae [9] = assay: Antimicrobial activity against Klebsiella pneumoniae isolate KpE expressing beta-lactamase OXA-48 and CTX-M-15 by Etest method
Klebsiella pneumoniae [10] = assay: Antimicrobial activity against Klebsiella pneumoniae isolate KpL expressing beta-lactamase OXA-48 by Etest method
Escherichia coli [11] = assay: Antimicrobial activity against Escherichia coli isolate J53 harboring pL containing beta-lactamase OXA-48 located within transposon Tn1999.2 by Etest method; in short: as §1
Klebsiella pneumoniae [12] = assay: Antimicrobial activity against Klebsiella pneumoniae isolate Kp4A expressing beta-lactamase OXA-48 and CTX-M-15 by Etest method
Escherichia coli [13] = assay: Antimicrobial activity against Escherichia coli isolate J53 harboring pI-1 containing beta-lactamase OXA-48 located within transposon Tn1999.2 by Etest method; in short: as §1
Citrobacter freundii = assay: Antimicrobial activity against Citrobacter freundii isolate expressing beta-lactamase OXA-48 by Etest method
Klebsiella pneumoniae [14] = assay: Antimicrobial activity against Klebsiella pneumoniae isolate KpB expressing OXA-48 and CTX-M-15 by Etest method
Escherichia coli [15] = assay: Antimicrobial activity against Escherichia coli isolate TOP10 harboring pBIC containing beta-lactamase OXA-48 located within transposon Tn1999.2 by Etest method
In short: (§3)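 β-Lactam MICs read with Etest strips. Strains are E. coli TOP10 host and TOP10 transformants made with plasmid DNA extract when conjugation failed. Transformants were selected on LB agar with ticarcillin 50 μg/ml.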

Klebsiella pneumoniae [16] = assay: Antimicrobial activity against Klebsiella pneumoniae isolate Kp5A expressing beta-lactamase OXA-48 and SHV-5 by Etest method
Escherichia coli [17] = assay: Antimicrobial activity against Escherichia coli isolate J53 harboring pEnc1 containing beta-lactamase OXA-48 located within transposon Tn1999 by Etest method; in short: as §1
Escherichia coli [18] = assay: Antimicrobial activity against Escherichia coli isolate J53 harboring pBEL containing beta-lactamase OXA-48 located within transposon Tn1999.2 by Etest method; in short: as §1
Escherichia coli [19] = assay: Antimicrobial activity against Escherichia coli isolate TOP10 by Etest method; in short: as §3
Escherichia coli [20] = assay: Antimicrobial activity against Escherichia coli isolate J53 harboring p6A containing beta-lactamase OXA-48 located within transposon Tn1999 by Etest method; in short: as §1
Escherichia coli [21] = assay: Antimicrobial activity against Escherichia coli isolate A expressing beta-lactamase OXA-48 and TEM-150 by Etest method
Klebsiella pneumoniae [22] = assay: Antimicrobial activity against Klebsiella pneumoniae isolate KpBIC expressing beta-lactamase OXA-48 by Etest method; in short: as §2
Escherichia coli [23] = assay: Antimicrobial activity against Escherichia coli isolate TOP10 harboring pPR containing beta-lactamase and TEM-101 by Etest method; in short: as §3
Escherichia coli [24] = assay: Antimicrobial activity against Escherichia coli isolate J53 harboring pE containing beta-lactamase OXA-48 located within transposon Tn1999.2 by Etest method; in short: as §1
Klebsiella pneumoniae [25] = assay: Antimicrobial activity against Klebsiella pneumoniae isolate Kp6A expressing beta-lactamase OXA-48 and TEM-150 by Etest method
Enterobacter cloacae [26] = assay: Antimicrobial activity against Enterobacter cloacae isolate 2 expressing beta-lactamase OXA-48 and SHV-5 by Etest method
Escherichia coli [27] = assay: Antimicrobial activity against Escherichia coli isolate J53 harboring pBb containing beta-lactamase OXA-48 located within transposon Tn1999.2 by Etest method; in short: as §1
Klebsiella pneumoniae [28] = assay: Antimicrobial activity against Klebsiella pneumoniae isolate Kp7A expressing beta-lactamase OXA-48 by Etest method; in short: as §2
Klebsiella pneumoniae [29] = assay: Antimicrobial activity against Klebsiella pneumoniae isolate KpI-2 expressing beta-lactamase OXA-48 and CTX-M-15 by Etest method
Escherichia coli [30] = assay: Antimicrobial activity against Escherichia coli isolate J53 harboring p4A containing beta-lactamase OXA-48 located within transposon Tn1999 by Etest method; in short: as §1
Escherichia coli [31] = assay: Antimicrobial activity against Escherichia coli isolate J53 harboring pCF containing beta-lactamase OXA-48 located within transposon Tn1999 by Etest method; in short: as §1
Klebsiella pneumoniae [32] = assay: Antimicrobial activity against Klebsiella pneumoniae isolate Kp11978 expressing beta-lactamase OXA-48, SHV-2a and TEM-1 by Etest method
Escherichia coli [33] = assay: Antimicrobial activity against Escherichia coli isolate J53 harboring pA-1 containing beta-lactamase OXA-48 located within transposon Tn1999 by Etest method; in short: as §1
Escherichia coli [34] = assay: Antimicrobial activity against Escherichia coli isolate J53 harboring p5A containing beta-lactamase OXA-48 located within transposon Tn1999 by Etest method; in short: as §1
Escherichia coli [35] = assay: Antimicrobial activity against Escherichia coli isolate J53 by Etest method; in short: as §1
Escherichia coli [36] = assay: Antimicrobial activity against Escherichia coli isolate J53 harboring p7A containing beta-lactamase OXA-48 located within transposon Tn1999 by Etest method; in short: as §1

Measured: MIC

CC(C)(O/N=C(\C(=O)N[C@@H]1C(=O)N2C(C(=O)[O-])=C(C[n+]3ccccc3)CS[C@H]12)c1csc(N)n1)C(=O)O [CEFTAZIDIME]
> 512 µg/mL: Enterobacter cloacae [2] | Klebsiella pneumoniae [14]
0.25 µg/mL: Klebsiella pneumoniae [7] | Escherichia coli [8]
512 µg/mL: Providencia rettgeri | Klebsiella pneumoniae [5] | Klebsiella pneumoniae [9] | Klebsiella pneumoniae [12] | Citrobacter freundii | Klebsiella pneumoniae [16] | Escherichia coli [21] | Escherichia coli [23] | Klebsiella pneumoniae [25] | Klebsiella pneumoniae [29] | Klebsiella pneumoniae [32]
32 µg/mL: Enterobacter cloacae [26]
0.75 µg/mL: Escherichia coli [3] | Escherichia coli [4] | Klebsiella pneumoniae [10] | Escherichia coli [11] | Escherichia coli [17] | Escherichia coli [18] | Escherichia coli [31]
1 µg/mL: Klebsiella pneumoniae [6] | Escherichia coli [27]
0.06 µg/mL: Escherichia coli [19] | Escherichia coli [35]
0.12 µg/mL: all other assays above

CC(=O)OCC1=C(C(=O)O)N2C(=O)[C@@H](NC(=O)Cc3cccs3)[C@H]2SC1 [CEPHALOTHIN]
32 µg/mL: Klebsiella pneumoniae [10]
16 µg/mL: Escherichia coli [1] | Escherichia coli [3] | Escherichia coli [4] | Klebsiella pneumoniae [6] | Escherichia coli [8] | Escherichia coli [13] | Escherichia coli [15] | Escherichia coli [17] | Escherichia coli [18] | Escherichia coli [20] | Escherichia coli [23] | Escherichia coli [24] | Escherichia coli [27] | Escherichia coli [30] | Escherichia coli [34] | Escherichia coli [36]
4 µg/mL: Escherichia coli [19] | Escherichia coli [35]
0.5 µg/mL: Escherichia coli [33]
8 µg/mL: Escherichia coli [11]
> 512 µg/mL: all other assays above

CCN1CCN(C(=O)N[C@@H](C(=O)N[C@@H]2C(=O)N3[C@@H]2SC(C)(C)[C@@H]3C(=O)O)c2ccccc2)C(=O)C1=O [PIPERACILLIN]
2 µg/mL: Escherichia coli [19]
512 µg/mL: Escherichia coli [1] | Escherichia coli [8] | Escherichia coli [13] | Escherichia coli [24]
96 µg/mL: Klebsiella pneumoniae [10]
1 µg/mL: Escherichia coli [35]
> 256 µg/mL: Providencia rettgeri | Klebsiella pneumoniae [6] | Escherichia coli [21]
64 µg/mL: Escherichia coli [11]
8 µg/mL: Escherichia coli [33]
128 µg/mL: Escherichia coli [4] | Escherichia coli [18] | Escherichia coli [23]
> 512 µg/mL: all other assays above
